Laboratory results from ChEMBL document CHEMBL1151428, “Capability of 11 antipneumococcal antibiotics to select for resistance by multistep and single-step methodologies” (2007).
Converted amounts (≈) assume the structure as drawn.

Legend:
Format in all cases: functional
[1] = tested on: Streptococcus pneumoniae; experiment: Antimicrobial activity against drug-resistant Streptococcus pneumoniae isolate 3243 after 20 passages by multi-step resistance selection technique
Procedure, shortened: (§1)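 Daily serial passage in subinhibitory drug levels in 1 ml cation-adjusted Mueller-Hinton broth with 5% lysed horse blood; fresh broth for tigecycline. Each day, 10 μl were taken from the tube one to two dilutions below the MIC whose turbidity matched the growth control, and used to set the next MIC. […] MIC by macrodilution.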

[2] = tested on: Streptococcus pneumoniae; experiment: Antimicrobial activity against drug-resistant Streptococcus pneumoniae isolate 2527 after 14 passages with gemifloxacin measured after 10 antibiotic-free subculture by multi-step resistance selection technique
Procedure, shortened: (§2)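 Mutants selected by daily broth passage in subinhibitory drug in cation-adjusted Mueller-Hinton broth with 5% lysed horse blood. Stability was tested by 10 daily passages on blood agar without antibiotic, then macrodilution MIC.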

[3] = tested on: Streptococcus pneumoniae; experiment: Antimicrobial activity against drug-resistant Streptococcus pneumoniae isolate 3009 after 19 passages by multi-step resistance selection technique; procedure, shortened: as §1
[4] = tested on: Streptococcus pneumoniae; experiment: Antimicrobial activity against drug-resistant Streptococcus pneumoniae isolate 3665 after 38 passages by multi-step resistance selection technique
Procedure, shortened: (§3)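 Daily serial passage in broth at subinhibitory drug levels: 1 ml cation-adjusted Mueller-Hinton broth with 5% lysed horse blood; fresh broth for tigecycline. Each day 10 μl inoculum taken from the tube one to two dilutions below MIC matching growth-control turbidity, used to set next MIC. Continued until ≥8-fold MIC rise, minimum 14, maximum 50 passages; MIC read by macrodilution.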

[5] = tested on: Streptococcus pneumoniae; experiment: Antimicrobial activity against drug-resistant Streptococcus pneumoniae isolate 3676 after 50 passages by multi-step resistance selection technique; procedure, shortened: as §3
[6] = tested on: Streptococcus pneumoniae; experiment: Antimicrobial activity against drug-resistant Streptococcus pneumoniae isolate 1076 by NCCLS M7-A7 method
[7] = tested on: Streptococcus pneumoniae; experiment: Antimicrobial activity against drug-resistant Streptococcus pneumoniae isolate 3009 after 21 passages with gemifloxacin measured after 10 antibiotic-free subculture by multi-step resistance selection technique; procedure, shortened: as §2
[8] = tested on: Streptococcus pneumoniae; experiment: Antimicrobial activity against drug-resistant Streptococcus pneumoniae isolate 3665 after 38 passages with moxifloxacin measured after 10 antibiotic-free subculture by multi-step resistance selection technique
[9] = tested on: Streptococcus pneumoniae; experiment: Antimicrobial activity against drug-resistant Streptococcus pneumoniae isolate 3676 after 50 passages with moxifloxacin measured after 10 antibiotic-free subculture by multi-step resistance selection technique
[10] = tested on: Streptococcus pneumoniae; experiment: Antimicrobial activity against drug-resistant Streptococcus pneumoniae isolate 2527 by NCCLS M7-A7 method
[11] = tested on: Streptococcus pneumoniae; experiment: Antimicrobial activity against drug-resistant Streptococcus pneumoniae isolate 1076 after 35 passages by multi-step resistance selection technique; procedure, shortened: as §1
[12] = tested on: Streptococcus pneumoniae; experiment: Antimicrobial activity against drug-resistant Streptococcus pneumoniae isolate 2527 after 50 passages by multi-step resistance selection technique; procedure, shortened: as §1
[13] = tested on: Streptococcus pneumoniae; experiment: Antimicrobial activity against drug-resistant Streptococcus pneumoniae isolate 1076 after 14 passages with Telithromycin measured after 10 antibiotic-free subculture by multi-step resistance selection technique; procedure, shortened: as §2

In the case of `COc1c(N2C[C@@H]3CCCN[C@@H]3C2)c(F)cc2c(=O)c(C(=O)O)cn(C3CC3)c12` [MOXIFLOXACIN], the MIC [1] was 1 µg/mL (≈ 2.49 µM), the MIC [2] was 8 µg/mL (≈ 19.9 µM) and the MIC [3] was 2 µg/mL (≈ 4.98 µM). The MIC [4] was 1 µg/mL (≈ 2.49 µM), the MIC [5] was 8 µg/mL (≈ 19.9 µM) and the MIC [6] was 1 µg/mL (≈ 2.49 µM). It also gave an MIC [7] of 2 µg/mL (≈ 4.98 µM), an MIC [8] of 1 µg/mL (≈ 2.49 µM) and an MIC [9] of 8 µg/mL (≈ 19.9 µM). It also gave an MIC [10] of 2 µg/mL (≈ 4.98 µM), an MIC [11] of 8 µg/mL (≈ 19.9 µM) and an MIC [12] of 8 µg/mL (≈ 19.9 µM). The MIC [13] was 1 µg/mL (≈ 2.49 µM).
